Experimental data as given in ChEMBL document CHEMBL2177084, “Discovery of salermide-related sirtuin inhibitors: binding mode studies and antiproliferative effects in cancer cells including cancer stem cells” (J Med Chem, 2012).
Calls of active or inactive are those of the source. The rule behind the calls is not given here.

Tests used:
[1] = system: U-937; test: Induction of apoptosis in human U937 cells at 50 uM after 45 hrs by flow cytometry; assay type: functional, cell-based
How it was run: (§1)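 Apoptosis was taken as the pre-G1 peak after propidium iodide staining in hypotonic citrate/Triton buffer (30 min, dark) and flow cytometry. Triplicate experiments.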

[2] = system: U-937; test: Induction of apoptosis in human U937 cells at 5 uM after 45 hrs by flow cytometry; assay type: functional, cell-based; how it was run: as §1
[3] = biological target: T1, NAD-dependent protein deacetylase sirtuin-1 (Homo sapiens, UniProt Q96EB6); test: (§2) Inhibition of human N-terminal GST-tagged SIRT1 expressed in Escherichia coli using Arg-His- Lys-Lys(Ac) as substrate after 1 hr by Fluor de Lys fluorescence based assay
T1 sequence (Q96EB6 whole entry): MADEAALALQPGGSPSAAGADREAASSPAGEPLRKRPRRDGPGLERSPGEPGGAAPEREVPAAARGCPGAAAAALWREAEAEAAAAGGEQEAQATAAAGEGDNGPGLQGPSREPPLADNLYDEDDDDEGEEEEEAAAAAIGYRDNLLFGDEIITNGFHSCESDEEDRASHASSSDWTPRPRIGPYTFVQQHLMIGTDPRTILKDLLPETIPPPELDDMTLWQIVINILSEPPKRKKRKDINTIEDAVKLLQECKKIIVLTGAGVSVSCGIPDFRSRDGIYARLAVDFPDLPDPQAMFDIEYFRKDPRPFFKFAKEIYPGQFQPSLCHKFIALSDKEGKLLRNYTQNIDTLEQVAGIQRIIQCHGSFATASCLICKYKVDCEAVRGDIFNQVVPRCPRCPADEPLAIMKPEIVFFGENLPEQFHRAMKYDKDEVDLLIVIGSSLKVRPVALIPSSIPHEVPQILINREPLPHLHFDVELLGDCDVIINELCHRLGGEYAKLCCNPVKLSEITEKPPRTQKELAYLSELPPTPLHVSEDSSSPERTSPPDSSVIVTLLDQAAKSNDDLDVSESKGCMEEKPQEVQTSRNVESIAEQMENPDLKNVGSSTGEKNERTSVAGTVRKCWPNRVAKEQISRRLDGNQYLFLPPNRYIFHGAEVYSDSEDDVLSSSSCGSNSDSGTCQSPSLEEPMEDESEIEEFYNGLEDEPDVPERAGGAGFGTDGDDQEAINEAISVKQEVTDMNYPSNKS
How it was run: (§3)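 Recombinant full-length human sirtuin expressed in E. coli was incubated 1 h at 37 °C with p53-derived AMC-conjugated acetyl-peptide (SIRT1: Arg-His-Lys-Lys(Ac); SIRT2: Gln-Pro-Lys-Lys(Ac); […]) and NAD+ ([…]). The reaction was stopped and developed with developer containing 2 mM nicotinamide, and fluorescence read at ex 360/em 460 nm. Compound fluorescence was subtracted using an enzyme-free counter assay. Triplicate.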

[4] = system: MOLT-4; test: Antiproliferative activity against human MOLT4 cells at 100 uM by MTT assay; assay type: functional, cell-based; conditions: TDE = time-dependent effect
How it was run: (§4)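 Cells exposed to compound for 24, 48 and 72 h; growth inhibition read by MTT and expressed as percentage antiproliferative activity.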

[5] = system: MOLT-4; test: Antiproliferative activity against human MOLT4 cells at 100 uM after 24 to 72 hrs by MTT assay; assay type: functional, cell-based; how it was run: as §4
[6] = system: U-937; test: Induction of apoptosis in human U937 cells after 45 hrs by flow cytometry; assay type: functional; design: concentration or dose not given beside the values; conditions: in the assay text read “after 40 hrs” for “after 45 hrs”; how it was run: as §1
[7] = system: U-937; test: Cell cycle arrest in human U937 cells assessed as accumulation at G1 phase at 25 uM after 40 hrs by flow cytometry; assay type: functional, cell-based
[8] = biological target: T2, NAD-dependent protein deacetylase sirtuin-1 (Homo sapiens) (UniProt Q96EB6); test: as §2; how it was run: as §3
T2 sequence (whole entry): T1 sequence (Q96EB6 whole entry)

[9] = Cytotoxicity against human 30P cells after 72 hrs by celltiter-glo luminescent assay; assay type: functional
How it was run: (§5)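 Patient-derived CSC spheroids were dissociated, plated at 2000–3000 viable cells, and held 24 h at 37 °C in 5% CO2. They were then treated 72 h with eight 1:3 serial dilutions (0.023–50 μM), with 0.1% DMSO as control, in triplicate. Viability was read by CellTiter-Glo luminescence relative to DMSO, and CC50 was obtained by 4-parameter logistic fit (mean of three experiments).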

[10] = Cytotoxicity against human CRC 1.1 cells after 72 hrs by celltiter-glo luminescent assay; assay type: functional; how it was run: as §5
[11] = biological target: T3, NAD-dependent protein deacetylase sirtuin-2 (Homo sapiens, UniProt Q8IXJ6); test: Inhibition of human SIRT2 expressed in Escherichia coli using Gln-Pro-Lys-Lys(Ac) as substrate after 1 hr by Fluor de Lys fluorescence based assay; how it was run: as §3
T3 sequence (Q8IXJ6 whole entry): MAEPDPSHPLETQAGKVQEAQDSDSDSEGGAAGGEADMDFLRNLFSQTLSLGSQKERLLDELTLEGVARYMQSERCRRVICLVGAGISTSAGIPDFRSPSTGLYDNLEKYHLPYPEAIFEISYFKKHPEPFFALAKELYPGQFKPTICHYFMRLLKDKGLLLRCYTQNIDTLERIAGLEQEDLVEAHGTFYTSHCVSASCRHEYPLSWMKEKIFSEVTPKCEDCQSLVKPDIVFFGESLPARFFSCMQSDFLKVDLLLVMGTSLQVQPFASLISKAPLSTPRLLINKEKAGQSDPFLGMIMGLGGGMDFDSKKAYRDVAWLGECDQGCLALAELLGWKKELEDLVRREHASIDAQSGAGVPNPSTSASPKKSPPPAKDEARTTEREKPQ

[12] = Cytotoxicity against human 30PT cells after 72 hrs by celltiter-glo luminescent assay; assay type: functional; how it was run: as §5
[13] = Cytotoxicity against human CRO cells after 72 hrs by celltiter-glo luminescent assay; assay type: functional; how it was run: as §5
[14] = system: MOLT-4; test: Antiproliferative activity against human MOLT4 cells at 25 uM after 24 to 72 hrs by MTT assay; assay type: functional, cell-based; how it was run: as §4
[15] = system: U-937; test: Cell cycle arrest in human U937 cells assessed as accumulation at S phase at 25 uM after 40 hrs by flow cytometry; assay type: functional, cell-based
[16] = Cytotoxicity against human 30PT cells at 50 uM after 72 hrs by celltiter-glo luminescent assay; assay type: functional; how it was run: as §5
[17] = Cytotoxicity against human 30P cells at 50 uM after 72 hrs by celltiter-glo luminescent assay; assay type: functional; how it was run: as §5
[18] = Cytotoxicity against human CRC 1.1 cells at 50 uM after 72 hrs by celltiter-glo luminescent assay; assay type: functional; how it was run: as §5
[19] = Cytotoxicity against human CRO cells at 50 uM after 72 hrs by celltiter-glo luminescent assay; assay type: functional; how it was run: as §5

SMILES	Activity [1]	Activity [2]	Activity [5]	CC50 [9]	CC50 [10]	Activity [14]	further results
CC(C(=O)Nc1ccc(/N=C/c2c(O)ccc3ccccc23)cc1)c1ccccc1 (stereo not drawn)	Active	inactive	Active				IC50 [3]: 40.9 µM; Activity [4]: tde; Activity [6]: 70%; Activity [7]: Active
CC(CS(=O)(=O)c1ccc(/N=C/c2c(O)ccc3ccccc23)cc1)c1ccccc1 (stereo not drawn)	Active	inactive	Active	30.2 µM	34 µM		inhibition [8]: Active; Activity [7]: Active
CC(NS(=O)(=O)c1ccccc1/N=C/c1c(O)ccc2ccccc12)c1ccccc1 (stereo not drawn)	Active	inactive	Active				inhibition [8]: Active
CC(CS(=O)(=O)c1ccccc1/N=C/c1c(O)ccc2ccccc12)c1ccccc1 (stereo not drawn)	Active	inactive		17.4 µM	19.5 µM	Active	IC50 [11]: 24.2 µM; CC50 [12]: 15.3 µM; CC50 [13]: 15.7 µM
CC(CS(=O)(=O)c1cccc(/N=C/c2c(O)ccc3ccccc23)c1)c1ccccc1 (stereo not drawn)	Active	inactive					
CC(C(=O)Nc1ccccc1/N=C/c1c(O)ccc2ccccc12)c1ccccc1 (stereo not drawn)	Active	inactive					Activity [15]: Active
CC(CSc1ccccc1/N=C/c1c(O)ccc2ccccc12)c1ccccc1 (stereo not drawn)	Active	inactive				Active	
CC(C[S+]([O-])c1cccc(/N=C/c2c(O)ccc3ccccc23)c1)c1ccccc1 (stereo not drawn)	Active	inactive	Active	35 µM	23.4 µM	Active	IC50 [3]: 40.3 µM
CC(NS(=O)(=O)c1ccc(/N=C/c2c(O)ccc3ccccc23)cc1)c1ccccc1 (stereo not drawn)	Active	inactive	Active				
CC(C[S+]([O-])c1ccccc1/N=C/c1c(O)ccc2ccccc12)c1ccccc1 (stereo not drawn)	Active	inactive	Active			Active	inhibition at 50 µM [16]: 39%; inhibition at 50 µM [17]: 42%; inhibition at 50 µM [18]: 46%; inhibition at 50 µM [19]: 33%; Activity [4]: tde
